Laboratory results reported in ChEMBL document CHEMBL1129275, “Synthesis and in vitro and in vivo characteristics of an iodinated analogue of the beta-adrenoceptor antagonist carazolol” (J Med Chem, 1996).

Tests used:
Oryctolagus cuniculus [1] = experiment: Biodistribution pattern of [123I]- ligand was evaluated in muscle of anesthetized rabbit after Intravenous injection of 50 uCi after 4 hr; type: ADME, organism-based, Muscle tissue; details: in vivo
In short: (§1)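 Male New Zealand white rabbits, 2.5–3.5 kg, anesthetized with 5 mg/kg xylazine plus 30 mg/kg ketamine im. Each received 50 uCi radioligand (specific activity > 5000 Ci/mmol) iv via ear vein. Animals were killed with 200 mg/kg pentobarbital im at the set time. Blood was drawn by intracardiac puncture and organs weighed. Gamma counting was decay-corrected, expressed as %ID x kg body weight/g tissue, mean ± SEM, n = 3/time point.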

Oryctolagus cuniculus [2] = experiment: Biodistribution pattern of [123I]- ligand was evaluated in kidney of anesthetized rabbit after Intravenous injection of 50 uCi after 5 min; type: ADME, organism-based; details: in vivo; in short: as §1
Oryctolagus cuniculus [3] = experiment: Biodistribution pattern of [123I]- ligand was evaluated in intestine of anesthetized rabbit after Intravenous injection of 50 uCi after 6 hr; type: ADME, organism-based; details: in vivo; in short: as §1
Oryctolagus cuniculus [4] = experiment: Biodistribution pattern of [123I]- ligand was evaluated in muscle of anesthetized rabbit after Intravenous injection of 50 uCi after 24 hr; type: ADME, organism-based, Muscle tissue; details: in vivo; in short: as §1
Oryctolagus cuniculus [5] = experiment: Biodistribution pattern of [123I]- ligand was evaluated in right atrial muscle of anesthetized rabbit after Intravenous injection of 50 uCi after 30 min; type: ADME, organism-based, Muscle tissue; details: in vivo, 0.5 h
In short: (§2)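 Male New Zealand white rabbits (2.5–3.5 kg), anesthetized with xylazine 5 mg/kg plus ketamine 30 mg/kg im, given 50 µCi radioligand (specific activity >5000 Ci/mmol) iv via ear vein. Euthanized at set times by pentobarbital 200 mg/kg im, n = 3/time point. Organs removed and weighed, gamma-counted, decay/weight corrected; expressed as % ID x kg body weight/g tissue, mean ± SEM.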

Oryctolagus cuniculus [6] = experiment: Cerebral biodistribution pattern of [123I]- ligand was evaluated in striatum of anesthetized rabbit after Intravenous injection of 50 uCi after 6 hr; type: ADME, organism-based; details: in vivo; in short: as §2
Oryctolagus cuniculus [7] = experiment: Cerebral biodistribution pattern of [123I]- ligand was evaluated in cerebellum of anesthetized rabbit after Intravenous injection of 50 uCi after 30 min; type: ADME, organism-based; details: in vivo, 0.5 h; in short: as §2
Oryctolagus cuniculus [8] = experiment: Biodistribution pattern of [123I]- ligand was evaluated in lung of anesthetized rabbit after Intravenous injection of 50 uCi after 6 hr; type: ADME, organism-based; details: in vivo; in short: as §1
Oryctolagus cuniculus [9] = experiment: Biodistribution pattern of [123I]- ligand was evaluated in spleen of anesthetized rabbit after Intravenous injection of 50 uCi after 24 hr; type: ADME, organism-based; details: in vivo; in short: as §2
Oryctolagus cuniculus [10] = experiment: Cerebral biodistribution pattern of [123I]- ligand was evaluated in pituitary gland of anesthetized rabbit after Intravenous injection of 50 uCi after 24 hr; type: ADME, organism-based; details: in vivo; in short: as §2
Oryctolagus cuniculus [11] = experiment: Biodistribution pattern of [123I]- ligand was evaluated in blood of anesthetized rabbit after Intravenous injection of 50 uCi after 30 min; type: ADME, organism-based; details: in vivo, 0.5 h; in short: as §1
Oryctolagus cuniculus [12] = experiment: Cerebral biodistribution pattern of [123I]- ligand was evaluated in thalamus of anesthetized rabbit after Intravenous injection of 50 uCi after 6 hr; type: ADME, organism-based; details: in vivo
In short: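 Male New Zealand white rabbits (2.5–3.5 kg) anesthetized with xylazine 5 mg/kg plus ketamine 30 mg/kg im; 50 uCi radioligand (specific activity > 5000 Ci/mmol) given iv via ear vein. Euthanized by pentobarbital 200 mg/kg im at set times up to 24 h (n = 3/time point). Brain regions weighed and gamma-counted, decay-corrected, expressed as % ID x kg body weight/g tissue, mean ± SEM.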

Oryctolagus cuniculus [13] = experiment: Cerebral biodistribution pattern of [123I]- ligand was evaluated in thalamus of anesthetized rabbit after Intravenous injection of 50 uCi after 4 hr; type: ADME, organism-based; details: in vivo; in short: as §2
Oryctolagus cuniculus [14] = experiment: Cerebral biodistribution pattern of [123I]- ligand was evaluated in frontal cortex of anesthetized rabbit after Intravenous injection of 50 uCi after 5 min; type: ADME, organism-based; details: in vivo; in short: as §2
Oryctolagus cuniculus [15] = experiment: Cerebral biodistribution pattern of [123I]- ligand was evaluated in pituitary gland of anesthetized rabbit after Intravenous injection of 50 uCi after 1 hr; type: ADME, organism-based; details: in vivo; in short: as §2
Oryctolagus cuniculus [16] = experiment: Biodistribution pattern of [123I]- ligand was evaluated in left ventricular muscle of anesthetized rabbit after Intravenous injection of 50 uCi after 2 hr; type: ADME, organism-based, Muscle tissue; details: in vivo; in short: as §1
Oryctolagus cuniculus [17] = experiment: Biodistribution pattern of [123I]- ligand was evaluated in intestine of anesthetized rabbit after Intravenous injection of 50 uCi after 2 hr; type: ADME, organism-based; details: in vivo; in short: as §1
Oryctolagus cuniculus [18] = experiment: Cerebral biodistribution pattern of [123I]- ligand was evaluated in pituitary gland of anesthetized rabbit after Intravenous injection of 50 uCi after 6 hr; type: ADME, organism-based; details: in vivo; in short: as §2
Oryctolagus cuniculus [19] = experiment: Biodistribution pattern of [123I]- ligand was evaluated in spleen of anesthetized rabbit after Intravenous injection of 50 uCi after 1 hr; type: ADME, organism-based; details: in vivo; in short: as §2
Oryctolagus cuniculus [20] = experiment: Biodistribution pattern of [123I]- ligand was evaluated in right ventricular muscle of anesthetized rabbit after Intravenous injection of 50 uCi after 30 min; type: ADME, organism-based, Muscle tissue; details: in vivo, 0.5 h; in short: as §2
Oryctolagus cuniculus [21] = experiment: Biodistribution pattern of [123I]- ligand was evaluated in fat of anesthetized rabbit after Intravenous injection of 50 uCi after 1 hr; type: ADME, organism-based, Adipose tissue; details: in vivo; in short: as §1
Oryctolagus cuniculus [22] = experiment: Biodistribution pattern of [123I]- ligand was evaluated in intestine of anesthetized rabbit after Intravenous injection of 50 uCi after 24 hr; type: ADME, organism-based; details: in vivo; in short: as §1
Oryctolagus cuniculus [23] = experiment: Cerebral biodistribution pattern of [123I]- ligand was evaluated in thalamus of anesthetized rabbit after Intravenous injection of 50 uCi after 24 hr; type: ADME, organism-based; details: in vivo; in short: as §2
Oryctolagus cuniculus [24] = experiment: Biodistribution pattern of [123I]- ligand was evaluated in left atrial muscle of anesthetized rabbit after Intravenous injection of 50 uCi after 4 hr; type: ADME, organism-based, Muscle tissue; details: in vivo; in short: as §1
Oryctolagus cuniculus [25] = experiment: Cerebral biodistribution pattern of [123I]- ligand was evaluated in striatum of anesthetized rabbit after Intravenous injection of 50 uCi after 2 hr; type: ADME, organism-based; details: in vivo; in short: as §2
Oryctolagus cuniculus [26] = experiment: […] biodistribution pattern of [123I]- ligand was evaluated in kidney of anesthetized rabbit after Intravenous injection of 50 uCi after 24 hr; type: ADME, organism-based; details: in vivo; in short: as §2

- ID x kg of body weight/g of tissue (Oryctolagus cuniculus [1]): 0.04%
- ID x kg of body weight/g of tissue (Oryctolagus cuniculus [2]): 0.92%
- ID x kg of body weight/g of tissue (Oryctolagus cuniculus [3]): 0.05%
- ID x kg of body weight/g of tissue (Oryctolagus cuniculus [4]): 0.05%
- ID x kg of body weight/g of tissue (Oryctolagus cuniculus [5]): 0.15%
- ID x kg of body weight/g of tissue (Oryctolagus cuniculus [6]): 0.04%
- ID x kg of body weight/g of tissue (Oryctolagus cuniculus [7]): < 0.15%
- ID x kg of body weight/g of tissue (Oryctolagus cuniculus [8]): 0.71%
- ID x kg of body weight/g of tissue (Oryctolagus cuniculus [9]): 0.03%
- ID x kg of body weight/g of tissue (Oryctolagus cuniculus [10]): 0.03%
- ID x kg of body weight/g of tissue (Oryctolagus cuniculus [11]): 0.02%
- ID x kg of body weight/g of tissue (Oryctolagus cuniculus [12]): 0.03%
- ID x kg of body weight/g of tissue (Oryctolagus cuniculus [13]): 0.03%
- ID x kg of body weight/g of tissue (Oryctolagus cuniculus [14]): 0.27%
- ID x kg of body weight/g of tissue (Oryctolagus cuniculus [15]): 0.11%
- ID x kg of body weight/g of tissue (Oryctolagus cuniculus [16]): 0.2%
- ID x kg of body weight/g of tissue (Oryctolagus cuniculus [17]): 0.13%
- ID x kg of body weight/g of tissue (Oryctolagus cuniculus [18]): 0.06%
- ID x kg of body weight/g of tissue (Oryctolagus cuniculus [19]): 0.28%
- ID x kg of body weight/g of tissue (Oryctolagus cuniculus [20]): < 0.21%
- ID x kg of body weight/g of tissue (Oryctolagus cuniculus [21]): 0.06%
- ID x kg of body weight/g of tissue (Oryctolagus cuniculus [22]): 0.02%
- ID x kg of body weight/g of tissue (Oryctolagus cuniculus [23]): 0.02%
- ID x kg of body weight/g of tissue (Oryctolagus cuniculus [24]): 0.11%
- ID x kg of body weight/g of tissue (Oryctolagus cuniculus [25]): 0.07%
- ID x kg of body weight/g of tissue (Oryctolagus cuniculus [26]): 0.02%
Compound: CC(C)(/C=C/I)NC[C@H](O)COc1cccc2[nH]c3ccccc3c12
